Experimental data: ChEMBL document CHEMBL1250495, “Synthesis and antimicrobial activities of novel 1H-dibenzo[a,c]carbazoles from dehydroabietic acid” (2010)
In brackets after ≈: the same amount, converted by molar mass.

Assays:
Type in all cases: functional
[1] = test system: Bacillus subtilis; assay: Antimicrobial activity against Bacillus subtilis CGMCC 1.1162 after 24 hrs by modified microdilution method; details: CGMCC 1.1162, 24 h
Outline: (§1)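 Broth microdilution. Compounds were dissolved in 20% DMSO and serially diluted twofold, then mixed with an equal volume of bacteria in Martin's broth (~10^5 CFU/ml). Amikacin sulfate was the positive control and 20% DMSO the negative control. Wells were incubated at 37 °C for 24 h and scored visually for growth. MIC is the lowest concentration inhibiting growth.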

[2] = test system: Staphylococcus aureus; assay: Antimicrobial activity against Staphylococcus aureus CGMCC 1.1361 after 24 hrs by modified microdilution method; details: CGMCC 1.1361, 24 h; outline: as §1
[3] = test system: Trichophyton rubrum; assay: Antimicrobial activity against Trichophyton rubrum ATCC 10218 after 48 hrs by modified microdilution method; details: ATCC 10218, 48 h
Outline: (§2)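 Fungal MIC by modified microdilution. Twofold serial dilutions of compound in 20% DMSO were combined with an equal volume of inoculum in PD broth (~10^5 CFU/ml). Ketoconazole was the positive control and 20% DMSO the negative control. Plates were incubated 48 h at 28 °C and inspected for growth. MIC is the lowest concentration without visible growth.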

[4] = test system: Aspergillus niger; assay: Antimicrobial activity against Aspergillus niger CGMCC 3.316 after 48 hrs by modified microdilution method; details: CGMCC 3.316, 48 h; outline: as §2
[5] = test system: Candida albicans; assay: Antimicrobial activity against Candida albicans CGMCC 2.2086 after 48 hrs by modified microdilution method; details: CGMCC 2.2086, 48 h; outline: as §2
[6] = test system: Escherichia coli; assay: Antimicrobial activity against Escherichia coli CGMCC 1.1571 after 24 hrs by modified microdilution method; details: CGMCC 1.1571, 24 h; outline: as §1
[7] = test system: Pseudomonas fluorescens; assay: Antimicrobial activity against Pseudomonas fluorescens CGMCC 1.1828 after 24 hrs by modified microdilution method; details: CGMCC 1.1828, 24 h; outline: as §1

SMILES	MIC [1] [µg/mL]	MIC [2] [µg/mL]	MIC [3] [µg/mL]	MIC [4] [µg/mL]	MIC [5] [µg/mL]	MIC [6] [µg/mL]	MIC [7] [µg/mL]
COC(=O)[C@]1(C)CCC[C@]2(C)c3ccc(C(C)C)cc3-c3[nH]c4ccccc4c3[C@@H]12	31.2 (≈ 77.7 µM)	62.5 (≈ 156 µM)	> 100	> 100	> 100	> 100	62.5 (≈ 156 µM)
COC(=O)[C@]1(C)CCC[C@]2(C)c3ccc(C(C)C)cc3-c3[nH]c4ccc(C)cc4c3[C@@H]12	31.2 (≈ 75.1 µM)	62.5 (≈ 150 µM)	62.5 (≈ 150 µM)	> 100	> 100	> 100	31.2 (≈ 75.1 µM)
COC(=O)[C@]1(C)CCC[C@]2(C)c3ccc(C(C)C)cc3-c3[nH]c4c(C)cccc4c3[C@@H]12	> 100	> 100	> 100	> 100	> 100	> 100	> 100
COC(=O)[C@]1(C)CCC[C@]2(C)c3ccc(C(C)C)cc3-c3[nH]c4ccc(F)cc4c3[C@@H]12	1.9 (≈ 4.53 µM)	3.9 (≈ 9.3 µM)	> 100	> 100	62.5 (≈ 149 µM)	15.6 (≈ 37.2 µM)	7.8 (≈ 18.6 µM)
COC(=O)[C@]1(C)CCC[C@]2(C)c3ccc(C(C)C)cc3-c3[nH]c4c(F)cccc4c3[C@@H]12	7.8 (≈ 18.6 µM)	31.2 (≈ 74.4 µM)	62.5 (≈ 149 µM)	62.5 (≈ 149 µM)	31.2 (≈ 74.4 µM)	31.2 (≈ 74.4 µM)	15.6 (≈ 37.2 µM)
COC(=O)[C@]1(C)CCC[C@]2(C)c3ccc(C(C)C)cc3-c3[nH]c4ccc(Cl)cc4c3[C@@H]12	3.9 (≈ 8.95 µM)	3.9 (≈ 8.95 µM)	> 100	> 100	> 100	15.6 (≈ 35.8 µM)	31.2 (≈ 71.6 µM)
COC(=O)[C@]1(C)CCC[C@]2(C)c3ccc(C(C)C)cc3-c3[nH]c4c(Cl)cccc4c3[C@@H]12	31.2 (≈ 71.6 µM)	31.2 (≈ 71.6 µM)	> 100	> 100	> 100	> 100	> 100
COC(=O)[C@]1(C)CCC[C@]2(C)c3ccc(C(C)C)cc3-c3[nH]c4ccc(Br)cc4c3[C@@H]12	15.6 (≈ 32.5 µM)	31.2 (≈ 64.9 µM)	> 100	> 100	> 100	31.2 (≈ 64.9 µM)	15.6 (≈ 32.5 µM)
COC(=O)[C@]1(C)CCC[C@]2(C)c3ccc(C(C)C)cc3-c3[nH]c4c(Br)cccc4c3[C@@H]12	62.5 (≈ 130 µM)	> 100	> 100	> 100	> 100	> 100	62.5 (≈ 130 µM)
COC(=O)[C@]1(C)CCC[C@]2(C)c3ccc(C(C)C)cc3-c3[nH]c4ccc(OC)cc4c3[C@@H]12	62.5 (≈ 145 µM)	31.2 (≈ 72.3 µM)	> 100	> 100	62.5 (≈ 145 µM)	> 100	> 100
COC(=O)[C@]1(C)CCC[C@]2(C)c3ccc(C(C)C)cc3-c3[nH]c4c(OC)cccc4c3[C@@H]12	> 100	62.5 (≈ 145 µM)	> 100	> 100	> 100	> 100	> 100
CCOc1ccc2[nH]c3c(c2c1)[C@H]1[C@](C)(C(=O)OC)CCC[C@]1(C)c1ccc(C(C)C)cc1-3	62.5 (≈ 140 µM)	> 100	62.5 (≈ 140 µM)	> 100	62.5 (≈ 140 µM)	62.5 (≈ 140 µM)	31.2 (≈ 70 µM)
COC(=O)[C@]1(C)CCC[C@]2(C)c3ccc(C(C)C)cc3-c3[nH]c4ccc([N+](=O)[O-])cc4c3[C@@H]12	7.8 (≈ 17.5 µM)	7.8 (≈ 17.5 µM)	62.5 (≈ 140 µM)	> 100	31.2 (≈ 69.9 µM)	15.6 (≈ 34.9 µM)	15.6 (≈ 34.9 µM)
COC(=O)[C@]1(C)CCC[C@]2(C)c3ccc(C(C)C)cc3C(=O)C[C@@H]12	31.2 (≈ 95 µM)	31.2 (≈ 95 µM)	> 100	> 100	> 100	> 100	62.5 (≈ 190 µM)
NCC[C@H](O)C(=O)N[C@@H]1C[C@H](N)[C@@H](O[C@H]2O[C@H](CN)[C@@H](O)[C@H](O)[C@H]2O)[C@H](O)[C@H]1O[C@H]1O[C@H](CO)[C@@H](O)[C@H](N)[C@H]1O [AMIKACIN]	0.9 (≈ 1.54 µM)	0.9 (≈ 1.54 µM)				1.9 (≈ 3.24 µM)	0.9 (≈ 1.54 µM)
CC(=O)N1CCN(c2ccc(OCC3COC(Cn4ccnc4)(c4ccc(Cl)cc4Cl)O3)cc2)CC1 (configuration not stated) [KETOCONAZOLE]			3.9 (≈ 7.34 µM)	7.8 (≈ 14.7 µM)	3.9 (≈ 7.34 µM)		
COC(=O)[C@]1(C)CCC[C@]2(C)c3ccc(C(C)C)cc3CC[C@@H]12 [METHYL DEHYDROABIETATE]	> 100	62.5 (≈ 199 µM)	> 100	> 100	> 100	> 100	> 100
